# pEC50, pIC50: −log10 of the molar value.
# Columns and labels:
# [1] = tested on: SARS-CoV-2; assay: Antiviral activity against SARS CoV-2 infected in African green monkey Vero cells assessed as inhibition of viral replication incubated for 48 to 72 hrs by plaque reduction assay; assay type: functional, organism-based; conditions: Severe acute respiratory syndrome coronavirus 2, Vero
# [2] = tested on: HEK-293T; assay: Cytotoxicity against HEK293T cells assessed as reduction in cell viability measured after 72 hrs by CytoTox 96 nonradioactive cytotoxicity assay; assay type: cell-based; conditions: human
# In short: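 HEK293T cells were exposed to compound at 1 to 100 μM for 72 h. Cytotoxicity was read with a CytoTox 96 nonradioactive kit, and CC50 was fitted with a variable-slope curve.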
# [3] = Inhibition of SARS CoV-2 3C like protease using FAM-SAVLQ/SG-QLX520 as substrate pretreated for 1 hr followed by substrate addition and measured after 1 hr by FRET assay; set-up: species or system Severe acute respiratory syndrome coronavirus 2
# In short: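 SARS-CoV-2 3CLpro was expressed from pET-28a(+). It was preincubated with serial compound dilutions at 37°C for 1 h in 20 mM HEPES pH 8, 200 mM NaCl, 0.4 mM EDTA, 60% glycerol and 6 mM DTT. IC50 came from a variable-slope fit, averaging at least two determinations.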
# [4] = Inhibition of SARS CoV-2 3C like protease expressed in HEK293T cells transfected with pGlo-VRLQS incubated for 6 hrs by firefly/renilla luciferase reporter assay; assay type: cell-based; conditions: Severe acute respiratory syndrome coronavirus 2, HEK-293T
# In short: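 HEK293T cells, one day old, were co-transfected with pR-SARS-CoV-2 3CLpro (3CLpro gene in a PRRSV replicon, between ORF1b and 2a) and pGlo-VRLQS (caged firefly luciferase with a VRLQS cleavage site, plus Renilla control). C145A-mutant and mock transfections served as negative controls. Next morning, serial compound dilutions were added for 6 h at 37 C. Read-out was the firefly/Renilla ratio, and EC50 came from a variable-slope fit.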
# [5] = Inhibition of MERS CoV 3C like protease using FAM-SAVLQ/SG-QLX520 as substrate pretreated for 30 mins followed by substrate addition and measured after 1 hr by FRET assay; set-up: species or system Middle East respiratory syndrome-related coronavirus
Structure (SMILES),pEC50 [1],CC50 [2],pIC50 [3],pEC50 [4],pIC50 [5]
CC(C)C[C@H](NC(=O)OCc1ccccc1)C(=O)N[C@@H](C[C@@H]1CCNC1=O)C(O)S(=O)(=O)O (some centres not stated),6.64,–,–,–,–
CC(C)C[C@H](NC(=O)OCc1cccc(F)c1)C(=O)N[C@H](C=O)C[C@@H]1CCNC1=O,–,> 100000 nM,6.46,5.28,7.15
[2H]C([2H])(OC(=O)N[C@@H](CC(C)C)C(=O)N[C@H](C=O)C[C@@H]1CCNC1=O)c1c(F)c(F)c(F)c(F)c1F,–,–,6.33,–,–
CCCC[C@H]1CC[C@H](OC(=O)N[C@@H](CC(C)C)C(=O)N[C@H](C=O)C[C@@H]2CCNC2=O)CC1,–,55000 nM,6.77,5.32,6.92
CCCCC(OC(=O)N[C@@H](CC(C)C)C(=O)N[C@H](C=O)C[C@@H]1CCNC1=O)C1CCC(F)(F)CC1 (some centres not stated),–,–,6.72,–,–
[2H]C([2H])(OC(=O)N[C@@H](CC(C)C)C(=O)N[C@@H](C[C@@H]1CCNC1=O)C(O)S(=O)(=O)[O-])c1c(F)c(F)c(F)c(F)c1F.[Na+] (some centres not stated),–,–,6.22,–,–
CC(C)C[C@H](NC(=O)OC1CCC(C)(C)CC1)C(=O)N[C@H](C=O)C[C@@H]1CCNC1=O,–,> 100000 nM,6.60,5.46,6.92
CC(C)C[C@H](NC(=O)OC[C@H]1CC[C@H](C(F)(F)F)CC1)C(=O)N[C@H](C=O)C[C@@H]1CCNC1=O,–,–,6.60,–,–
CC(C)C[C@H](NC(=O)OC(c1ccccc1)C1CCC(F)(F)CC1)C(=O)N[C@@H](C[C@@H]1CCNC1=O)C(O)S(=O)(=O)O (some centres not stated),6.15,> 100000 nM,6.77,5.84,7.30
CC(C)C[C@H](NC(=O)OCc1ccc(F)cc1)C(=O)N[C@H](C=O)C[C@@H]1CCNC1=O,–,–,6.41,–,–
CC(C)C[C@H](NC(=O)O[C@H]1CC[C@H](c2ccccc2)CC1)C(=O)N[C@@H](C[C@@H]1CCNC1=O)C(O)S(=O)(=O)O (some centres not stated),–,–,6.64,–,–
CC(C)C[C@H](NC(=O)OC(C)(C)C1CCC(F)(F)CC1)C(=O)N[C@@H](C[C@@H]1CCNC1=O)C(O)S(=O)(=O)O (some centres not stated),–,–,5.90,–,–
CC(C)C[C@H](NC(=O)OC(C)C1CCC(F)(F)CC1)C(=O)N[C@@H](C[C@@H]1CCNC1=O)C(O)S(=O)(=O)O (some centres not stated),–,–,6.59,–,–
CC(C)C[C@H](NC(=O)OC1CCC(C)(C)CC1)C(=O)N[C@@H](C[C@@H]1CCNC1=O)C(O)S(=O)(=O)O (some centres not stated),–,> 100000 nM,6.62,5.78,6.92
CC(C)C[C@H](NC(=O)OCc1c(F)c(F)c(F)c(F)c1F)C(=O)N[C@H](C=O)C[C@@H]1CCNC1=O,–,> 100000 nM,–,5.49,7.30
CCCC(OC(=O)N[C@@H](CC(C)C)C(=O)N[C@@H](C[C@@H]1CCNC1=O)C(O)S(=O)(=O)O)c1ccccc1 (some centres not stated),–,> 100000 nM,6.68,5.43,6.89
CCCC(OC(=O)N[C@@H](CC(C)C)C(=O)N[C@H](C=O)C[C@@H]1CCNC1=O)c1ccccc1 (some centres not stated),–,> 100000 nM,6.48,5.62,7.10
CC(C)C[C@H](NC(=O)OCc1ccccc1F)C(=O)N[C@@H](C[C@@H]1CCNC1=O)C(O)S(=O)(=O)O (some centres not stated),–,–,6.42,–,–
CC(C)C[C@H](NC(=O)OC(Cc1ccccc1)C1CCC(F)(F)CC1)C(=O)N[C@@H](C[C@@H]1CCNC1=O)C(O)S(=O)(=O)O (some centres not stated),–,> 100000 nM,6.54,5.46,6.85
CC(C)C[C@H](NC(=O)O[C@H]1CC[C@H](C(C)C)CC1)C(=O)N[C@@H](C[C@@H]1CCNC1=O)C(O)S(=O)(=O)O (some centres not stated),–,–,6.62,–,–
[2H]C([2H])(OC(=O)N[C@@H](CC(C)C)C(=O)N[C@@H](C[C@@H]1CCNC1=O)C(O)S(=O)(=O)[O-])[C@H]1CC[C@H](CCC)CC1.[Na+] (some centres not stated),–,–,6.48,–,–
CC(C)C[C@H](NC(=O)OC(Cc1ccccc1)c1ccccc1)C(=O)N[C@H](C=O)C[C@@H]1CCNC1=O (some centres not stated),–,–,6.30,–,–
[2H]C([2H])(OC(=O)N[C@@H](CC(C)C)C(=O)N[C@H](C=O)C[C@@H]1CCNC1=O)[C@H]1CC[C@H](CCC)CC1,–,–,6.48,–,–
CC(C)C[C@H](NC(=O)OC[C@H]1CC[C@@H](C(F)(F)F)CC1)C(=O)N[C@@H](C[C@@H]1CCNC1=O)C(O)S(=O)(=O)O (some centres not stated),–,–,6.70,–,–

Structure (SMILES),pEC50 [1],CC50 [2],pIC50 [3],pEC50 [4],pIC50 [5]
CC(C)C[C@H](NC(=O)OCc1ccc(F)cc1)C(=O)N[C@@H](C[C@@H]1CCNC1=O)C(O)S(=O)(=O)O (some centres not stated),–,–,6.40,–,–
CC(C)C[C@H](NC(=O)OCC1CCC(F)(F)CC1)C(=O)N[C@H](C=O)C[C@@H]1CCNC1=O,–,–,–,–,7.10
CC(C)C[C@H](NC(=O)O[C@H]1CC[C@H](C(C)C)CC1)C(=O)N[C@H](C=O)C[C@@H]1CCNC1=O,–,–,6.62,–,–
CC(C)C[C@H](NC(=O)OCc1ccccc1F)C(=O)N[C@H](C=O)C[C@@H]1CCNC1=O,–,–,6.47,–,–
[2H]C([2H])(OC(=O)N[C@@H](CC(C)C)C(=O)N[C@@H](C[C@@H]1CCNC1=O)C(O)S(=O)(=O)[O-])C1CCC(F)(F)CC1.[Na+] (some centres not stated),–,–,6.68,–,–
CC(C)C[C@H](NC(=O)O[C@H]1CC[C@H](c2ccccc2)CC1)C(=O)N[C@H](C=O)C[C@@H]1CCNC1=O,–,–,6.66,–,–
CC(C)C[C@H](NC(=O)OCC1CCC(F)(F)CC1)C(=O)N[C@@H](C[C@@H]1CCNC1=O)C(O)S(=O)(=O)O (some centres not stated),–,–,–,–,7.00
CCC[C@H]1CC[C@H](COC(=O)N[C@@H](CC(C)C)C(=O)N[C@@H](C[C@@H]2CCNC2=O)C(O)S(=O)(=O)O)CC1 (some centres not stated),–,44000 nM,6.70,5.35,6.96
CC(C)C[C@H](NC(=O)OC[C@H]1CC[C@H](C(F)(F)F)CC1)C(=O)N[C@@H](C[C@@H]1CCNC1=O)C(O)S(=O)(=O)O (some centres not stated),–,–,6.72,–,–
CC(C)C[C@H](NC(=O)OC(c1ccccc1)C1CCC(F)(F)CC1)C(=O)N[C@H](C=O)C[C@@H]1CCNC1=O (some centres not stated),–,> 100000 nM,6.89,5.99,7.40
CCCCC(OC(=O)N[C@@H](CC(C)C)C(=O)N[C@@H](C[C@@H]1CCNC1=O)C(O)S(=O)(=O)O)C1CCC(F)(F)CC1 (some centres not stated),–,–,6.57,–,–
CCC[C@H]1CC[C@H](OC(=O)N[C@@H](CC(C)C)C(=O)N[C@@H](C[C@@H]2CCNC2=O)C(O)S(=O)(=O)O)CC1 (some centres not stated),–,–,6.72,–,–
[2H]C([2H])(OC(=O)N[C@@H](CC(C)C)C(=O)N[C@@H](C[C@@H]1CCNC1=O)C(O)S(=O)(=O)[O-])c1ccc(F)cc1.[Na+] (some centres not stated),–,–,6.49,–,–
CC(C)C[C@H](NC(=O)OC[C@H]1CC[C@@H](C(F)(F)F)CC1)C(=O)N[C@H](C=O)C[C@@H]1CCNC1=O,–,–,6.64,–,–
CC(C)C[C@H](NC(=O)OC(C)(C)C1CCC(F)(F)CC1)C(=O)N[C@H](C=O)C[C@@H]1CCNC1=O,–,–,5.92,–,–
[2H]C([2H])(OC(=O)N[C@@H](CC(C)C)C(=O)N[C@H](C=O)C[C@@H]1CCNC1=O)c1ccc(F)cc1,–,–,6.41,–,–
CC(C)C[C@H](NC(=O)OCc1cccc(F)c1)C(=O)N[C@@H](C[C@@H]1CCNC1=O)C(O)S(=O)(=O)O (some centres not stated),–,> 100000 nM,6.44,5.47,7.15
CC(C)C[C@H](NC(=O)OC(Cc1ccccc1)C1CCC(F)(F)CC1)C(=O)N[C@H](C=O)C[C@@H]1CCNC1=O (some centres not stated),–,> 100000 nM,6.51,5.53,7.00
CC(C)C[C@H](NC(=O)OC(Cc1ccccc1)c1ccccc1)C(=O)N[C@@H](C[C@@H]1CCNC1=O)C(O)S(=O)(=O)O (some centres not stated),–,–,6.51,–,–
CC(C)C[C@H](NC(=O)OCc1c(F)c(F)c(F)c(F)c1F)C(=O)N[C@@H](C[C@@H]1CCNC1=O)C(O)S(=O)(=O)O (some centres not stated),–,> 100000 nM,–,5.32,7.10
CCCC[C@H]1CC[C@H](OC(=O)N[C@@H](CC(C)C)C(=O)N[C@@H](C[C@@H]2CCNC2=O)C(O)S(=O)(=O)O)CC1 (some centres not stated),6.07,58000 nM,–,5.37,6.82
CC(C)C[C@H](NC(=O)OC(C)C1CCC(F)(F)CC1)C(=O)N[C@H](C=O)C[C@@H]1CCNC1=O (some centres not stated),–,–,6.59,–,–
CCC[C@H]1CC[C@H](OC(=O)N[C@@H](CC(C)C)C(=O)N[C@H](C=O)C[C@@H]2CCNC2=O)CC1,–,–,6.60,–,–

# From ChEMBL document CHEMBL5029188
